From ChEMBL document CHEMBL1671615 (Antimicrob Agents Chemother, 2008)

Tests used:
[1] = Elimination rate constant in human THP1 cells at 3 ug/ml after 10 mins by HPLC; assay type: ADME, cell-based; details: THP-1 cells
[2] = Clearance in BALB/c mouse at 4 to 5 mg/kg, iv administered as single bolus dose by HPLC; assay type: ADME, organism-based; set-up: dose 4-5 mg/kg, route intravenous; details: in vivo
[3] = tested on: Mus musculus; test: Volume of distribution in BALB/c mouse at 4 to 5 mg/kg, iv administered as single bolus dose by HPLC; assay type: ADME, organism-based; set-up: dose 4-5 mg/kg, route intravenous; details: in vivo
[4] = tested on: Serum; test: AUC (OBS) in BALB/c mouse serum at 4 to 5 mg/kg administered as inhalable bolus dose by HPLC; assay type: ADME, organism-based; set-up: dose 4-5 mg/kg; details: in vivo, inhaled_or_intranasal
How it was run: (§1)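 BALB/c mice (25–30 g, either sex, groups of 4) given 100 μg drug by dry-powder inhalation of spray-dried polylactide microparticles (~10 mg charged, fluidized by 30 actuations over 30 s, nose-only). Noncompartmental extravascular-bolus fit; mean ± SD.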

[5] = tested on: Serum; test: AUC (OBS) in BALB/c mouse serum at 4 to 5 mg/kg, iv administered as single bolus dose by HPLC; assay type: ADME, organism-based; set-up: dose 4-5 mg/kg, route intravenous; details: in vivo
[6] = Elimination rate constant in human THP1 cells at 3 ug/ml administered as microparticles after 10 mins by HPLC; assay type: ADME, cell-based; details: THP-1 cells
How it was run: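 THP-1 cells (10⁶/well) were differentiated with PMA for 14 h, washed, and rested 10 h. Microparticles (12 μg/ml, drug-equivalent 3 μg/ml) were added for 2 h, then washed out. Duplicate wells were lysed by freeze-thaw at serial times and analyzed by HPLC. A one-compartment model with no lag and first-order elimination was fitted.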

[7] = tested on: Mus musculus; test: (§2) Clearance in BALB/c mouse at 4 to 5 mg/kg administered as inhalable bolus dose by HPLC; assay type: ADME, organism-based; set-up: dose 4-5 mg/kg; details: in vivo, inhaled_or_intranasal; how it was run: as §1
[8] = tested on: Mus musculus; test: Volume of distribution in BALB/c mouse at 4 to 5 mg/kg administered as inhalable bolus dose by HPLC; assay type: ADME, organism-based; set-up: dose 4-5 mg/kg; details: in vivo, inhaled_or_intranasal; how it was run: as §1
[9] = Plasma concentration in BALB/c mouse at 4 to 5 mg/kg, iv administered as single bolus dose by HPLC; assay type: ADME, organism-based; set-up: dose 4-5 mg/kg, route intravenous
[10] = Plasma concentration in BALB/c mouse at 4 to 5 mg/kg administered as inhalable bolus dose by HPLC; assay type: ADME, organism-based; set-up: dose 4-5 mg/kg; details: inhaled or intranasal; how it was run: as §1
[11] = Cmax in 10^6 mouse alveolar macrophages at 4 to 5 mg/kg, iv measured after 4 hrs by HPLC; assay type: ADME, organism-based, BALB/c, Macrophage; set-up: dose 4-5 mg/kg, route intravenous; details: in vivo
How it was run: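 After a 100 μg i.v. caudal-vein dose, four mice per time point underwent bronchoalveolar lavage with chilled saline plus 0.5 mM EDTA. Macrophages in the lavage were counted by hemocytometer and lysed, and drug was quantified by HPLC-UV per 10⁶ cells.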

[12] = Cmax in 10^6 mouse alveolar macrophages at 4 to 5 mg/kg administered as inhalable dose measured 6 hrs postinhalation by HPLC; assay type: ADME, organism-based, Macrophage; set-up: dose 4-5 mg/kg; details: in vivo, inhaled_or_intranasal
How it was run: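 Mice inhaled 100 μg drug as dry-powder microparticles. Four animals per time point were anesthetized, and lungs were lavaged with chilled saline containing 0.5 mM EDTA. Recovered alveolar macrophages were counted by hemocytometer and extracted. Drug was measured by HPLC-UV and expressed per 10⁶ cells.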

[13] = Half life in BALB/c mouse serum at 4 to 5 mg/kg administered as inhalable bolus dose by HPLC; assay type: ADME, organism-based; set-up: dose 4-5 mg/kg; details: inhaled or intranasal; how it was run: as §1
[14] = Half life in BALB/c mouse serum at 4 to 5 mg/kg, iv administered as single bolus dose by HPLC; assay type: ADME, organism-based; set-up: dose 4-5 mg/kg, route intravenous
[15] = as §2; assay type: ADME, organism-based; set-up: dose 4-5 mg/kg; details: BALB/c, in vivo, inhaled or intranasal; how it was run: as §1

Row | Compound | k el at 10 min, 3 ug/ml [1] | clearance [2] | Vz [3] | AUC [4] | AUC [5] | k el at 10 min, 3 ug/ml [6] | CL [7] | Vz [8] | Cmax [9] | Cmax [10] | Cmax [11] | Cmax [12] | half-life [13] | half-life [14] | CL/F [15]
1 | NNC(=O)c1ccncc1 [ISONIAZID] | 9.44e-06 s⁻¹ | 0.0738 mL/min | 41.34 mL | 55.34 µg/mL/h | 16.64 µg/mL/h | 0.000102 s⁻¹ | 63.9 mL/h | 1670 mL | 3240 ng/mL | 2370 ng/mL | 0.29 µg | 0.56 µg | – | – | –
2 | CO[C@H]1/C=C/O[C@@]2(C)Oc3c(C)c(O)c4c(c3C2=O)C2=NC3(CCN(CC(C)C)CC3)NC2=C(NC(=O)/C(C)=C\C=C\[C@H](C)[C@H](O)[C@@H](C)[C@@H](O)[C@@H](C)[C@H](OC(C)=O)[C@@H]1C)C4=O [RIFABUTIN] | 1.39e-06 s⁻¹ | 0.017 mL/min | 29.52 mL | 109.35 µg/mL/h | 90.82 µg/mL/h | 1.67e-05 s⁻¹ | – | 2308.84 mL | 3470 ng/mL | 1590 ng/mL | 0.32 µg | 1.65 µg | 119 h | 20.2 h | 0.195 mL/min
